RORA inh = RORA (human) inhibition. P35398. CHO-K1 Gal4-RORA LBD luciferase reporter, luminescence. inhibition, % at 10 µM. actives 0.43% (n = 65,000);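 active = inhibition above the mean of all tested compounds plus 3 SD, cut at about 52% in these data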;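 note: 0% = RORA-transfected cells with DMSO and 100% = mock-transfected cells lacking RORA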
Target sequence (P35398 whole entry, looked up, the tested form may be a part): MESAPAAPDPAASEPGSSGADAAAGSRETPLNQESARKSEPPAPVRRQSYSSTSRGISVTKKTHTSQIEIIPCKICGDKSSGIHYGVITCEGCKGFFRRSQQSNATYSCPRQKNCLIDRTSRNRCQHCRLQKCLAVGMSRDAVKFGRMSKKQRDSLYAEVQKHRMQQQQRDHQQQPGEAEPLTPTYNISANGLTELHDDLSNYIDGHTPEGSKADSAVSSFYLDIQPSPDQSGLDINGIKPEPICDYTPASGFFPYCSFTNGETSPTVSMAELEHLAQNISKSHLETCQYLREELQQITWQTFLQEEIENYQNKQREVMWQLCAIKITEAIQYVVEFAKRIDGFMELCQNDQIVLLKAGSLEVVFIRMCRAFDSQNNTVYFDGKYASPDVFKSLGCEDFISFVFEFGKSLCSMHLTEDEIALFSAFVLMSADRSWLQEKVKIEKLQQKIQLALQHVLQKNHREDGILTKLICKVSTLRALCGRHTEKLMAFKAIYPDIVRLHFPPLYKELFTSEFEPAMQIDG
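Test system – CHO-K1 Gal4-RORA LBD luciferase reporter cells · Schedule – 20 h at 37 °C · Signal – luminescence from basal luciferase reporter expression · Measure – percent inhibition of basal reporter luminescence, control-normalized · Control set – -RORA mock-transfected DMSO wells 100%, +RORA DMSO wells 0%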
* hit, by the source's call. The full list was thinned out, with hits kept by preference.

SMILES	RORA inh
C=C(C)Cn1c(N2CC(C)CC(C)C2)nc2c1c(=O)[nH]c(=O)n2C (stereo unspecified)	8
COc1ccc(Nc2nccc3c2nnn3C)cc1	-53
CCc1ccc(-c2cn3nc(C)c(C)nc3n2)cc1	86*
Cn1c(CNc2ccccc2)cc(=O)n(C)c1=O	2
COc1ccc(N2CCN(C(=O)CSc3nnc(CNc4ccccc4)o3)CC2)cc1	4
COc1ccc(-c2nnc(SCC(=O)Nc3ncc(C)s3)n2-c2ccccc2)cc1OC	-18
O=C(Nc1ccc(Cl)cc1)N1CC=CCC1	-52
Cc1sc2nc3n(c(=O)c2c1C)Cc1ccccc1-3	-73
Cc1cc(-c2ccccc2)nc(N2CCC(C(=O)NC(C)C)CC2)n1	-67
Cc1cccc2cc3c(nc12)SC(=NCC1CCCO1)N(Cc1ccco1)C3 (stereo unspecified)	55*
CCN1CCN(C(=O)c2cc3nc(-c4ccccc4)cc(C(F)(F)F)n3n2)CC1	11
Cc1ccc(OCC(=O)n2nc(C)cc2C)c(Br)c1	3
Cc1cc(NC(=O)CSc2ncnc3ccccc23)no1	-3
Cc1ccc2c(c1)nnn2C1CCN(S(C)(=O)=O)CC1	16
COc1ccc2[nH]c(C)c(CN3CCC(C)CC3)c(=O)c2c1	1
CCN1C=CC(=C2C(=O)c3ccccc3C2=O)C=C1	67*
CCOCCn1c(CN(Cc2ccccc2)Cc2ccccc2)nc2c1c(=O)n(C)c(=O)n2C	-2
CC(=O)Nc1ccc(-n2c(C)nc(=O)c(-c3ccccc3)c2C)cc1	10
COc1cc(CSc2nnnn2-c2ccc(C)cc2)cc(OC)c1OC	72*
O=C1C2C3C=CC(C3)C2C(=O)N1c1ccc(-c2nc3ccccc3o2)cc1 (stereo unspecified)	-73
COc1cccc(Cn2c(NCc3ccco3)nc3c2c(=O)n(C)c(=O)n3C)c1	62*
COCCn1nnnc1C(c1ccc(C)cc1)N1CCN(Cc2ccc3c(c2)OCO3)CC1 (stereo unspecified)	9
CCN1CCN(C(CNS(=O)(=O)c2ccc(OC)cc2)c2cccnc2)CC1 (stereo unspecified)	-11
c1ccc(-n2ncc3c(NC4CCCCCC4)ncnc32)cc1	-77
Cc1cccc(-n2ncc3c(NCc4ccccc4)ncnc32)c1	-78
SMILES	RORA inh
Cc1ccc(CC(CC(=O)O)C(=O)NC2CCCCC2)cc1 (stereo unspecified)	11
CCOc1ccc(OCC(=O)Nc2ccc(S(=O)(=O)Nc3cc(C)nc(C)n3)cc2)cc1	-5
c1ccc(-n2ncc3c(N4CCCCC4)ncnc32)cc1	62*
COc1ccccc1-c1nnc2sc(-c3ccc(N(C)C)cc3)nn12	57*
COc1cccc(NC(=O)c2nnn(Cc3ccc(Br)cc3F)c2N)c1	-58
COc1ccc(N2CCN(C(=O)C3CCC(Cn4c(=S)[nH]c5ccccc5c4=O)CC3)CC2)cc1 (stereo unspecified)	-18
COc1cccc2sc(Nc3nc(-c4ccccn4)cs3)nc12	69*
CCOC(=O)NCCc1c(C)nc2c(c(C)nn2C(C)(C)C)c1C	12
CCOc1ccccc1C1C(C(=O)Nc2ccc(OC)cc2)=C(C)Nc2nc(CCCO)nn21 (stereo unspecified)	8
COc1ccccc1-c1nnc(NC(=O)c2ccc(S(=O)(=O)N(C)C)cc2)o1	-7
CC(=O)Nc1ccc(S(=O)(=O)NCCNC(=O)c2ccccc2F)cc1	4
Cc1cc(C)n(-c2nc(C)nc(N)n2)n1	-24
Cc1ccc(S(=O)(=O)N2CCC(C(=O)N3CCC(C(=O)NCc4cccnc4)CC3)CC2)cc1	10
CCc1ccc(-c2nnn(CCC(=O)OC)n2)cc1	53*
Cc1ccc(S(=O)(=O)NCc2ccncc2)cc1	56*
COc1ccccc1N1CCN(CC(=O)Nc2ccc(C)c(F)c2)CC1	-2
CC(C)OC(=O)C(NC(=O)c1ccccc1)=C1CCCCC1	-2
Cc1ccc(NCc2nnc(SCC(=O)N3CCCc4ccccc43)o2)c(C)c1	7
CC1(C)CC(=O)c2cnc(NC(=O)c3ccco3)nc2C1	-2
COc1cc2c(cc1OC)C(=NCCC(=O)O)NC(C)(C)C2	3
CN(C)c1nc(N)nc(Cn2ccnc2)n1	21
COC(=O)C(O)(NC(=O)NC(C)=O)C(F)(F)F (stereo unspecified)	-28
Cc1cccc(-n2ncc3c(N(C)C4CCCCC4)ncnc32)c1	73*
Cc1cccc(NC(=O)CSc2nnc(-c3ccc(S(=O)(=O)N4CCOCC4)cc3)n2C)c1	17
COc1ccc(Cc2nnc(NC(=O)Cc3cccs3)s2)cc1OC	-5
SMILES	RORA inh
Cn1c(NCc2ccccc2)nc2c1c(=O)n(Cc1ccc(Br)cc1)c(=O)n2C	7
CCOC(=O)N1CCC(=C2c3ccc(Cl)cc3CCc3cccnc32)CC1	-12
FC(F)(F)c1cc(-c2ccccc2)nc(N2CCCCCC2)n1	6
COc1ccc(N2CCN(Cc3nc4c(c(=O)[nH]c(=O)n4C)n3Cc3cccc(Cl)c3)CC2)cc1	-11
COc1ccc(NC(=O)C(c2ccc(C)cc2)N(C)C(=O)c2cnccn2)cc1 (stereo unspecified)	-1
Cc1nc2c(ccc3nc(NC(=O)c4ccc5c(c4)OCCO5)sc32)s1	8
CC(=O)c1ccc(N2CCN(CCC#N)CC2)c(F)c1	16
CCOc1ccc(-c2cc(C(=O)NCCCN3CCN(CC)CC3)c3ccccc3n2)cc1	-32
COc1ccc(-c2nc(CSCC(=O)NCc3ccco3)c(C)o2)cc1	72*

Assay outcomes deposited in PubChem BioAssay by The Scripps Research Institute Molecular Screening Center.
